Experimental findings from ChEMBL document CHEMBL1137238, “The synthesis and SAR of 2-amino-pyrrolo[2,3-d]pyrimidines: a new class of Aurora-A kinase inhibitors” (Bioorg Med Chem Lett, 2006) are described below.

In assay [1] the target is T1, Cyclin-dependent kinase 4 (Homo sapiens, UniProt P11802). Description: Inhibition of retinoblastoma phosphorylation by CDK4. Format: functional. An outline of the steps: (§1)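 Purified CDK4 incubated with compounds and retinoblastoma protein substrate in 100 mM Hepes pH 7.5, 75 mM NaCl, 2 mM DTT, 10 mM MgCl2, 30 μM ATP. Stopped after 35 min. Rb phosphorylation at Ser795 measured colorimetrically with a phospho-specific antibody.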

Assay [2] deals with Vascular endothelial growth factor receptor (Homo sapiens, UniProt P17948+P35916+P35968). In words: Inhibition of VEGFR. Format: protein assay.
The target of assay [3] is Aurora kinase A (Mus musculus) (UniProt P97477). In words: Inhibition of Aurora-A.
A further assay addresses Insulin receptor (Homo sapiens, UniProt P06213). In words: Inhibition of IRK.
Assay [4] concerns the target T1, Cyclin-dependent kinase 4. Description: Inhibition of CDK4. An outline of the steps: as §1
Assay [5] deals with Proto-oncogene tyrosine-protein kinase Src (Homo sapiens, UniProt P12931). Description: Inhibition of c-src.
Assay [6] addresses Platelet-derived growth factor receptor (Homo sapiens, UniProt P09619+P16234). Description: Inhibition of PDGFR. The class given is protein-complex assay.
The target of assay [7] is Cyclin-dependent kinase 1 (Homo sapiens, UniProt P06493). In words: Inhibition of CDK1.
For assay [8], the target named is Cyclin-dependent kinase 7 (Homo sapiens, UniProt P50613). Description: Inhibition of CDK7.
In assay [9] the target is BDNF/NT-3 growth factors receptor (Homo sapiens, UniProt Q16620). Description: Inhibition of TrkB.
Sequence of BDNF/NT-3 growth factors receptor (Q16620 whole entry): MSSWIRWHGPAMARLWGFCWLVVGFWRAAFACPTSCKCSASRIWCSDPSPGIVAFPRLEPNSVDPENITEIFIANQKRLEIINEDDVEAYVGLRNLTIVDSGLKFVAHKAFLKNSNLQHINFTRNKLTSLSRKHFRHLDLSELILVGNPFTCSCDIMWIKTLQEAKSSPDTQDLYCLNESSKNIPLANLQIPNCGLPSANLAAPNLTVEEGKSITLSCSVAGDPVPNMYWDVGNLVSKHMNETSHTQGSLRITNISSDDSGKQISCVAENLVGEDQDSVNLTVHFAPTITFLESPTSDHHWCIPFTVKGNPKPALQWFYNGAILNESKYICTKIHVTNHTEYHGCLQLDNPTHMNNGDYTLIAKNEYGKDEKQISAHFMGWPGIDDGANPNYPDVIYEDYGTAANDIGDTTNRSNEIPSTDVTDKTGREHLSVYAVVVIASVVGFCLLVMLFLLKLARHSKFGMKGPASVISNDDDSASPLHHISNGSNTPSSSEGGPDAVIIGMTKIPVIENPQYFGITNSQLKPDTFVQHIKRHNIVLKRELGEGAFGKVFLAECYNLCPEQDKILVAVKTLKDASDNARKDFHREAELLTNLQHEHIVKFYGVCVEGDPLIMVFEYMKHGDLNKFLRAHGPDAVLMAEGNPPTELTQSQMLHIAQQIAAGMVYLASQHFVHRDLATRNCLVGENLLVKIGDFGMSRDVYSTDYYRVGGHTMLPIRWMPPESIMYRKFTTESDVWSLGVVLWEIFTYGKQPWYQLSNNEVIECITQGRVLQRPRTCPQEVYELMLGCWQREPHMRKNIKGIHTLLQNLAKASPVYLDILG

T1 sequence (P11802 whole entry): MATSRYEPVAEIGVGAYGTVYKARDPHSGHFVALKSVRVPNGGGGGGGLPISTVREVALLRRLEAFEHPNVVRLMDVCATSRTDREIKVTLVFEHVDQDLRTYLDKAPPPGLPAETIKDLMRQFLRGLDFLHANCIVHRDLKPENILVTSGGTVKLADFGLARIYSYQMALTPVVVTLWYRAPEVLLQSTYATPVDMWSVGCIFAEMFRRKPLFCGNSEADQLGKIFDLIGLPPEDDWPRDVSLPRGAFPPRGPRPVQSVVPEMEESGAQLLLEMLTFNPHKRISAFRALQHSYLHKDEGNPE
Sequence of Cyclin-dependent kinase 7 (P50613 whole entry): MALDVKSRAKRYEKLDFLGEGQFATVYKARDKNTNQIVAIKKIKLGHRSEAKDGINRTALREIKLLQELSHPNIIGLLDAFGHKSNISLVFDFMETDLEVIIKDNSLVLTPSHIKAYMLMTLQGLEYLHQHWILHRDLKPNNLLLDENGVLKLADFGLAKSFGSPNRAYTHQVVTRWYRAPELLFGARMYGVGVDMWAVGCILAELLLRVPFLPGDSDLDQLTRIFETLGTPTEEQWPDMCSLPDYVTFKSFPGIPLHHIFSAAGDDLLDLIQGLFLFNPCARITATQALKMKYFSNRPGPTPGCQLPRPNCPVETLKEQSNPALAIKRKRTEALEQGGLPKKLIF
Sequence of Aurora kinase A (Mus musculus) (P97477 whole entry, looked up): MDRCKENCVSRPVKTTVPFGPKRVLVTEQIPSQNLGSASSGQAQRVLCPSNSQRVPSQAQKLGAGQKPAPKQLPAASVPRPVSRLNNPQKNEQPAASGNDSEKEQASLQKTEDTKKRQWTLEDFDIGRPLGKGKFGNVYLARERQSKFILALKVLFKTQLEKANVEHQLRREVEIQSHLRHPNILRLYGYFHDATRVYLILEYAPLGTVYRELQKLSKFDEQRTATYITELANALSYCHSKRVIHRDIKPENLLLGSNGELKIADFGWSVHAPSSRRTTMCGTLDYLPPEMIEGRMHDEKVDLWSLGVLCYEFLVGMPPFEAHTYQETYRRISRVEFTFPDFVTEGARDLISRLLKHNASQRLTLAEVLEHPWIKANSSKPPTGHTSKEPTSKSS
Sequence of Proto-oncogene tyrosine-protein kinase Src (P12931 2-536 limits assumed): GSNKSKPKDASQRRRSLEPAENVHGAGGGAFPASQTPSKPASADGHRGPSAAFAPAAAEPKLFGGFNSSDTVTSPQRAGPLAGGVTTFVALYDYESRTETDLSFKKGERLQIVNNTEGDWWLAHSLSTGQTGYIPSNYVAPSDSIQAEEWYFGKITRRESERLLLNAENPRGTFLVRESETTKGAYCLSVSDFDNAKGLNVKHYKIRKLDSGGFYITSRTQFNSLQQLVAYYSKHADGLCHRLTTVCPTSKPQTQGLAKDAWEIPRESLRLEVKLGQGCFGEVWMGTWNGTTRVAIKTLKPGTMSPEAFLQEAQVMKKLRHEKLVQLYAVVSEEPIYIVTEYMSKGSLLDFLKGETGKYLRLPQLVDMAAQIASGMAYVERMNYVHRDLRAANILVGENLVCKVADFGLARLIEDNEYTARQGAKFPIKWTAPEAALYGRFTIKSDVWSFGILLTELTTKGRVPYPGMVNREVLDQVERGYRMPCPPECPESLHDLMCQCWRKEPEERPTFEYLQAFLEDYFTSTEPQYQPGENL
Sequence of Cyclin-dependent kinase 1 (P06493 whole entry): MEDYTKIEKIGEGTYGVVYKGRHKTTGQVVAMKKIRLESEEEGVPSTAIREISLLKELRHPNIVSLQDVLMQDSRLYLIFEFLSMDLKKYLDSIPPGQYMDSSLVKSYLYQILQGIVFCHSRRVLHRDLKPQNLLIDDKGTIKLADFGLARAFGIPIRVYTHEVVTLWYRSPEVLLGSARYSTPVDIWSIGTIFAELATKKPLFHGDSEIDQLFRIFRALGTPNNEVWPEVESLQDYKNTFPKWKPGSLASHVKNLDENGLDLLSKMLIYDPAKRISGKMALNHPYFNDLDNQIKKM
Sequence of Insulin receptor (P06213 28-758 limits assumed): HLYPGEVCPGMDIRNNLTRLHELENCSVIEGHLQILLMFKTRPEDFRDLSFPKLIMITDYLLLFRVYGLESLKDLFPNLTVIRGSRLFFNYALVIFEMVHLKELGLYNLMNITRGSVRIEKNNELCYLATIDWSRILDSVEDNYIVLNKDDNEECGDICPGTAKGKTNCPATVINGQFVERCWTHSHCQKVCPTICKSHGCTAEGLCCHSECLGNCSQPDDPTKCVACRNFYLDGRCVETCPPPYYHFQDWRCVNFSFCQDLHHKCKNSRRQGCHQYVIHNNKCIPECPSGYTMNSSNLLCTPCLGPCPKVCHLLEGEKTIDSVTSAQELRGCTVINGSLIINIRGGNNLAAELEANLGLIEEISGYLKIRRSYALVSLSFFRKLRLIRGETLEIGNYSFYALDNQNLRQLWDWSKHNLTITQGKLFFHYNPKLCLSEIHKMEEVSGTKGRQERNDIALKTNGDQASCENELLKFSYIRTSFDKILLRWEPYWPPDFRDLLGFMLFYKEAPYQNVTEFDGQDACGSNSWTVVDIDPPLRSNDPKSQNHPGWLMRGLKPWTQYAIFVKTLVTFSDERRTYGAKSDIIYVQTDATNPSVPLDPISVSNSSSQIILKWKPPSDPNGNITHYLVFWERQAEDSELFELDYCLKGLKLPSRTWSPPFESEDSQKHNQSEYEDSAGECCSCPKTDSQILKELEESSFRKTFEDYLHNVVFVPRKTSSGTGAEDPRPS
Sequence of Insulin receptor (P06213 763-1382 limits assumed): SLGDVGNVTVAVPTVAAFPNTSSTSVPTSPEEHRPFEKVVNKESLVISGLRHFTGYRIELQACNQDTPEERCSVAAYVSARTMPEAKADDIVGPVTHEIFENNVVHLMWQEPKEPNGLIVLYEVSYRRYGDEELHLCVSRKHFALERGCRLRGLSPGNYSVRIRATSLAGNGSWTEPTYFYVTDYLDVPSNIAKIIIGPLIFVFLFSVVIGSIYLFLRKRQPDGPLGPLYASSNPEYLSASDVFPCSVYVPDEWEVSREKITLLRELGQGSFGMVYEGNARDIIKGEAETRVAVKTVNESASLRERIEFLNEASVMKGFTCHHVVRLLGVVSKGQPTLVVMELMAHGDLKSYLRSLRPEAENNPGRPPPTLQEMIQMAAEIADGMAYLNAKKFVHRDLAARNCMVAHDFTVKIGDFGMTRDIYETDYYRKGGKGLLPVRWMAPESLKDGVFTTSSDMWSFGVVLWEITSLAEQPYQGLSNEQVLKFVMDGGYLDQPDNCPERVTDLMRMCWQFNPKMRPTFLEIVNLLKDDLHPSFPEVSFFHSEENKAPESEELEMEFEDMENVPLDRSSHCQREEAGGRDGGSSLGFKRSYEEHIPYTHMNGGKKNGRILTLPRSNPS

For `CN1CCN(c2ccc(Nc3ncc4ccn(-c5cccnc5)c4n3)cc2)CC1`, in assay [1], 1400 nM corresponded to half-maximal inhibition (IC50).
Regarding `CN1CCN(c2ccc(Nc3ncc4ccn(C5CCCCC5)c4n3)cc2)CC1`, the half-maximal inhibitory concentration (IC50) came to 100 nM in [2]; 47 nM in [3]; 1000 nM against Insulin receptor; 31 nM in [4]; 710 nM in assay [5]; 290 nM in [6]. Besides, the IC50 in assay [7] was 1600 nM; in [8] it was 1500 nM; in assay [1], 31 nM; in assay [9] it was 160 nM.
As for `CN1CCN(c2ccc(Nc3ncc4ccn(C5CC6CCC5C6)c4n3)cc2)CC1` (centres undefined), the IC50 in [1] is 29 nM.
For the compound `COCCN1CCN(c2ccc(Nc3ncc4ccn(C5CCCCC5)c4n3)cc2)CC1`, half-maximal inhibition in [1] (IC50) required 110 nM.
On the same count and under the same terms, the value for `O=C(O)Cc1cccc(Nc2ncc3ccn(C4CCCCC4)c3n2)c1` was 350 nM; that for `O=S1(=O)CCN(c2ccc(Nc3ncc4ccn(C5CCCCC5)c4n3)cc2)CC1` was 1000 nM; that for `COc1cccc(-n2ccc3cnc(Nc4ccc(N5CCN(C)CC5)cc4)nc32)c1` was 340 nM.
`c1cc(N2CCOCC2)ccc1Nc1ncc2ccn(C3CCCCC3)c2n1` showed a half-maximal inhibitory concentration (IC50) in assay [1] of 600 nM.
Still for that read-out and setting: as for `CN1CCN(c2ccc(Nc3ncc4ccn(-c5cccc(S(C)(=O)=O)c5)c4n3)cc2)CC1`, the figure is 2000 nM.
On to `CN1CCN(c2ccc(Nc3ncc4ccn(C5Cc6ccccc6C5)c4n3)cc2)CC1`, for which the IC50 in [1] worked out at 2100 nM.

What is called IC50 is the concentration that inhibits the measured activity by half. Higher therefore signals lower potency.
